Reference: ChEMBL document CHEMBL4715825, “Synthesis and biological evaluations of marine oxohexadecenoic acids: PPARα/γ dual agonism and anti-diabetic target gene effects” (Eur J Med Chem, 2018)
Activity calls are given as the source filed them. The calls are words filed in the database; no cut-off is given here.

How the values were obtained:
SGBS [1] = experiment: Induction of adipogenesis in 8 day differentiated human SGBS cells assessed as increase in adipocyte-like multilocular morphology cells at 25 uM measured upto 12 days by oil-O-red staining based inverted microscopic analysis; format: functional, cell-based; conditions: time day <=12
Outline: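 SGBS cells were differentiated in Quickdiff for 4 days, supplemented with 25 µM oxo-fatty acid or 2 µM rosiglitazone, then in 3FC to day 8. Controls were DMSO (0.025%) or BSA (4.2 µM). Cells were fixed in 4% paraformaldehyde for 15 min and stained 15 min with Oil Red O for neutral lipids. They were imaged by inverted microscope at 10× and 40×. Three biological replicates were run in duplicate.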

SGBS [2] = experiment: Induction of adipogenesis in 8 day differentiated human SGBS cells assessed as upregulation of fatty acid biosynthesis genes at 25 uM incubated for 8 days by Illumina sequencing method; format: functional, cell-based
Outline: (§1)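 SGBS cells were differentiated for 8 days: Quickdiff for days 0-4 with 2 µM rosiglitazone or 25 µM oxo-fatty acid:BSA, then 3FC. Total RNA was extracted (RIN 9.80-10.00) and strand-specific TruSeq libraries were sequenced on NextSeq 500 (2×75 bp paired-end). Reads were aligned to hg19 and quantified as RPKM. Data were expressed as log2 fold over day-0 cells (n = 2-4) and grouped into KEGG gene sets.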

SGBS [3] = experiment: Induction of adipogenesis in 8 day differentiated human SGBS cells assessed as upregulation of PPAR signalling genes at 25 uM incubated for 8 days by Illumina sequencing method; format: functional, cell-based; outline: as §1
SGBS [4] = experiment: Effect on diabetic complication pathway in 8 day differentiated human SGBS cells assessed as downregulation of extracellular matrix-recptor interaction genes at 25 uM incubated for 8 days by Illumina sequencing method; format: functional, cell-based
Outline: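 SGBS cells were differentiated 4 days in Quickdiff supplemented with compound:BSA or rosiglitazone, then 4 days in 3FC. Total RNA was extracted, and strand-specific TruSeq libraries were sequenced on NextSeq 500 (2×75 bp paired-end). Reads were aligned to hg19 with Tophat/Bowtie and counted as RPKM by Cufflinks. Values are log2 fold over day 0 cells, grouped into KEGG gene sets (n = 2-4).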

SGBS [5] = experiment: Induction of adipogenesis in 8 day differentiated human SGBS cells assessed as increase in UCP1 mRNA expression at 25 uM measured over 12 days by qRT-PCR analysis; format: functional, cell-based; conditions: time 12.0 day
Outline: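 SGBS preadipocytes (passage P6-P8) were grown to confluence (day 0), then differentiated 4 days in Quickdiff (3FC with 25 nM dexamethasone, 0.5 mM IBMX) supplemented with 25 µM oxo-fatty acid (as BSA complex), then in 3FC medium with medium renewed every fourth day. Cells were harvested on days 0, 4, 8 and 12. mRNA was measured by SYBR green qPCR. Data are mean ± SEM from at least 3 biological replicates run in duplicate.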

[6] = target: T1, Oxysterols receptor LXR-alpha (Homo sapiens) (UniProt Q13133); experiment: Agonist activity at recombinant human LXRalpha LBD (164 to 447 residues) expressed in African green monkey COS-1 cells at 25 to 50 uM incubated for 18 hrs by luciferase reporter gene assay; format: cell-based; conditions: dose 25-50 µM
T1 sequence (whole entry): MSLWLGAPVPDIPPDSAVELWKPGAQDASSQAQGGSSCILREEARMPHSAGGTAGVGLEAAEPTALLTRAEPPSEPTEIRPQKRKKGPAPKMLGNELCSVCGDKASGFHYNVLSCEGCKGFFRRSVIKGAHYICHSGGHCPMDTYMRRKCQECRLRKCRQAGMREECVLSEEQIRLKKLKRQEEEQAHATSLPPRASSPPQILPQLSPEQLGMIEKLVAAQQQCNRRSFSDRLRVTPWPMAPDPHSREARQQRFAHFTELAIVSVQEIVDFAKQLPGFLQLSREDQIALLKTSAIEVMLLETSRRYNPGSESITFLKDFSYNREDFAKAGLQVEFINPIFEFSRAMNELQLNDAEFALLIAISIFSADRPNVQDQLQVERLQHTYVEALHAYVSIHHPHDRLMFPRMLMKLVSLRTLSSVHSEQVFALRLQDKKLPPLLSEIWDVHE
Outline: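 Transient Gal4 one-hybrid assay in COS-1 cells (7×10^4 per well), transfected 24 h after seeding. Plasmids were Gal4-DBD fused to the human nuclear receptor LBD, a 5×UAS-SV40 luciferase reporter and pRL-CMV Renilla control. Ligand in DMSO (final 0.1%) was added 5 h post-transfection. Dual-luciferase activity was read after 18 h, expressed as RLU, from three biological replicates in quadruplicate.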

SGBS [7] = experiment: Induction of adipogenesis in 8 day differentiated human SGBS cells assessed as increase in ADIPOQ mRNA expression at 25 uM measured over 12 days by qRT-PCR analysis; format: functional, cell-based; conditions: time 12.0 day
Outline: (§2)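 SGBS cells were grown to confluence (day 0). Quickdiff medium was supplemented with compound or rosiglitazone for 4 days, followed by 3FC medium. DMSO or DMSO:BSA served as control. RNA was harvested on days 0, 4, 8 and 12, and expression was measured by SYBR-green qPCR. Data are mean ± SEM of at least three biological replicates in duplicate.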

COS-1 = experiment: Agonist activity at recombinant full length human PPARalpha/gamma/RXRalpha expressed in African green monkey COS-1 cells assessed as induction of CPT1A driven luciferase reporter activity at 25 uM incubated for 18 hrs by dual luciferase reporter gene assay; format: cell-based; conditions: filed as agonist
Outline: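 COS-1 cells were kept in DMEM/10% FBS at 37 °C, 5% CO2, and seeded at 7×10^4 per well. After 24 h they were lipofected with full-length PPAR and RXR expression plasmids, a PLIN1- or CPT1A-driven luciferase reporter and pRL-CMV Renilla control. Compound in DMSO (final 0.1%) was added 5 h later. After 18 h, cells were lysed for Dual-Luciferase readout. Three biological replicates were run in quadruplicate.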

[8] = target: T2, Peroxisome proliferator-activated receptor gamma (Homo sapiens) (UniProt P37231); experiment: Agonist activity at human PPARgamma in 8 day differentiated human SGBS cells assessed as decrease in IL-1 beta gene expression at 25 uM incubated for 24 hrs by SYBR-green based qPCR analysis; format: cell-based; conditions: filed as agonist
T2 sequence (whole entry): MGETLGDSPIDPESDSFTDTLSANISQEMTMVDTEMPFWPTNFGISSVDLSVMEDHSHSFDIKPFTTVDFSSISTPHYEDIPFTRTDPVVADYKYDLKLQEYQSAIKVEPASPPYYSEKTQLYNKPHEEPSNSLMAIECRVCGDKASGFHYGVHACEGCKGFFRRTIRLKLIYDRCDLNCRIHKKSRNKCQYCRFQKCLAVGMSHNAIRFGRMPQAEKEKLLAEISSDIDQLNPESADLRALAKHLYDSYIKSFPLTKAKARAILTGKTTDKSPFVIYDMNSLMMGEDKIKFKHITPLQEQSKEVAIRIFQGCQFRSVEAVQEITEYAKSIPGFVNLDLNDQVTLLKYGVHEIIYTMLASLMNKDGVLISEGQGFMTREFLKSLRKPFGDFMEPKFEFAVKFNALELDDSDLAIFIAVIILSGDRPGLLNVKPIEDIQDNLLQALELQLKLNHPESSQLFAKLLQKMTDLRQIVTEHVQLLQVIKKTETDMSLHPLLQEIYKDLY

SGBS [9] = experiment: Induction of adipogenesis in 8 day differentiated human SGBS cells assessed as increase in CEBPA mRNA expression at 25 uM measured upto 12 days by qRT-PCR analysis; format: functional, cell-based; conditions: time day <=12; outline: as §2

Row | Compound | Activity (SGBS [1]) | Activity (SGBS [2]) | Activity (SGBS [3]) | Activity (SGBS [4]) | Activity (SGBS [5]) | Activity [6] | Activity (SGBS [7]) | Activity (COS-1) | Activity [8] | Activity (SGBS [9])
1 | CCCCCCCC(=O)/C=C/CCCCCC(=O)O | Active | Active | Active | Active | Active | inactive | Active | Active | Active | Active
2 | CCCCC/C=C/C(=O)CCCCCCCC(=O)O | Active | Active | Active | Active | Active | inactive | Active | Active | Active | Active
